ChEMBL document CHEMBL4725407, “New cannabinoid receptor antagonists as pharmacological tool” (Bioorg Med Chem, 2020)
The source made the active and inactive calls. No cut-off for these calls is given here.

Tests used:
Cannabinoid receptor 2 = Cannabinoid receptor 2 (Homo sapiens, UniProt P34972); assay: Displacement of [3H]CP55940 from human CB2R transfected in HEK293EBNA cell membrane incubated for 90 mins by Microbeta TriLux based luminescence analysis; format: cell membranes, HEK293-EBNA
Cannabinoid receptor 1 [1] = biological target: T1, Cannabinoid receptor 1 (Homo sapiens, UniProt P21554); assay: Displacement of [3H]CP55940 from human CB1R transfected in HEK293EBNA cell membranes incubated for 90 mins by Microbeta TriLux based luminescence analysis; parameters: species or system HEK293-EBNA
Mus musculus = organism: Mus musculus; assay: Antagonist activity at cannabinoid receptor in ICR mouse vas deferens assessed as reduction of WIN55212-2-induced inhibition of electrically evoked contraction at 1 uM incubated for 10 mins prior to WIN55212-2 addition; format: tissue-based
HEK293-EBNA = assay: Selectivity index, ratio of Ki for human CB1R transfected in HEK293EBNA cell membrane to ratio of Ki for human CB2R transfected in HEK293EBNA cell membrane incubated for 90 mins by Microbeta TriLux based luminescence analysis
Procedure, shortened: (§1)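 Membranes of HEK293EBNA cells expressing human CB1 (~0.415 mg/mL protein) or CB2 (~0.18 mg/mL) incubated 90 min at 30 °C with [³H]-CP55940 (0.54 nM CB1; 0.33 nM CB2) and competitor, in Tris buffer pH 7.4 with EDTA, MgCl₂, BSA. Filtered, washed, bound radioactivity counted; IC50 by curve fitting, Ki by Cheng–Prusoff; selectivity = Ki CB1/Ki CB2.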

MC3T3-E1 = assay: Cytotoxicity against mouse MC3T3-E1 cell assessed as reduction in cell viability at 1 uM incubated for 48 hrs by MTT assay; format: cell-based; conditions: mc3t3-e1, 48 h
Procedure, shortened: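 MC3T3-E1 cells in 96-well plates, 24 h in DMEM/10% FBS, then 48 h with compound at 10⁻⁶ M or vehicle; viability by MTT reduction; three experiments in sextuplicate.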

[2] = biological target: Cannabinoid receptor 2 (Mus musculus) (UniProt P47936); assay: Agonist activity at CB2 receptor in mouse MC3T3-E1 cells assessed as induction of bone activity by measuring increase in collagen I gene expression at 1 uM incubated for 72 hrs by real time PCR analysis; format: cell-based
Procedure, shortened: (§2)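 MC3T3-E1 cells in DMEM/10% FBS for 24 h; attached cells moved to osteogenic medium (50 μg/mL ascorbic acid, 10⁻⁹ M dexamethasone, 10 mM β-glycerophosphate) with agent (HU308 10⁻⁶–10⁻⁸ M; antagonists 10⁻⁶ M) or vehicle, 72 h at 37 °C, 5% CO₂. Collagen type I mRNA from total RNA by RT-qPCR, ΔΔCT relative quantification; three experiments in triplicate.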

[3] = biological target: Cannabinoid receptor 2 (Mus musculus) (UniProt P47936); assay: Antagonist activity at CB2 receptor in mouse MC3T3-E1 cells assessed as inhibition of HU308-induced collagen I gene expression at 1 uM pretreated with compound and HU308 for 24 hrs followed by further incubation with HU308 for 48 hrs by real time PCR analysis; format: cell-based; conditions: filed as antagonist, time 72.0 hrs
Procedure, shortened: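 MC3T3-E1 cells seeded 24 h in DMEM/10% FBS, then pre-treated 24 h in osteogenic medium (ascorbic acid, dexamethasone, β-glycerophosphate) with 10⁻⁶ M antagonist plus HU308 10⁻⁸ M; medium then replaced by osteogenic medium with HU308 10⁻⁸ M alone (controls vehicle) for 48 h more. Collagen I mRNA by RT-qPCR, ΔΔCT; three experiments in triplicate.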

Cannabinoid receptor 1 [4] = biological target: T1, Cannabinoid receptor 1; assay: Displacement of [3H]CP55940 from human CB1R transfected in HEK293EBNA cell membrane incubated for 90 mins by Microbeta TriLux based luminescence analysis relative to control; format: cell membranes; conditions: HEK293-EBNA; procedure, shortened: as §1
[5] = biological target: Cannabinoid receptor 2 (Mus musculus) (UniProt P47936); assay: Agonist activity at CB2 receptor in mouse MC3T3-E1 cells assessed as induction of bone activity by measuring increase in collagen I gene expression at 0.01 to 1 uM incubated for 72 hrs by real time PCR analysis; format: cell-based; conditions: filed as agonist, dose microM 0.01-1, time 72.0 hrs; procedure, shortened: as §2

Chain of Cannabinoid receptor 2 (P34972 whole entry): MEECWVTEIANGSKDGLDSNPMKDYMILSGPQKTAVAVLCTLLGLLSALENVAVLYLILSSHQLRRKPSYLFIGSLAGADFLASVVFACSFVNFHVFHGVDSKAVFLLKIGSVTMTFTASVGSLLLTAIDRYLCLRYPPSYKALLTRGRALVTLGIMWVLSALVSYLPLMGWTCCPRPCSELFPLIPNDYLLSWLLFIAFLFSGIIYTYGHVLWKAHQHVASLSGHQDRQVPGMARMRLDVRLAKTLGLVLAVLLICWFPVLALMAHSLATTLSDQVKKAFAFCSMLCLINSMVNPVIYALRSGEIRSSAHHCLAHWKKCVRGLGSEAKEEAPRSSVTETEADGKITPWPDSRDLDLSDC
T1 sequence (P21554 whole entry): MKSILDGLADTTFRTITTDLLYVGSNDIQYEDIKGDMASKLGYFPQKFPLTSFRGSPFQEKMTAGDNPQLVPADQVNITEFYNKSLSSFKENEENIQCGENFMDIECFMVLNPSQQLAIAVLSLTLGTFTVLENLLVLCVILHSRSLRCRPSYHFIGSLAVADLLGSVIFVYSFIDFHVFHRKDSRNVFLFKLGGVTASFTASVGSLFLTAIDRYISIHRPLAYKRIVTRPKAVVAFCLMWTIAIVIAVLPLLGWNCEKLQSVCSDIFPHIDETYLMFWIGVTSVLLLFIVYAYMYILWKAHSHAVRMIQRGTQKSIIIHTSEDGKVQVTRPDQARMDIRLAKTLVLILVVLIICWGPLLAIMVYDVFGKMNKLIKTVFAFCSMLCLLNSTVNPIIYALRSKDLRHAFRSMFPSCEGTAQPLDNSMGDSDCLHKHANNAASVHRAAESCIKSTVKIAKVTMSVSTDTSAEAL
Chain of Cannabinoid receptor 2 (Mus musculus) (P47936 whole entry): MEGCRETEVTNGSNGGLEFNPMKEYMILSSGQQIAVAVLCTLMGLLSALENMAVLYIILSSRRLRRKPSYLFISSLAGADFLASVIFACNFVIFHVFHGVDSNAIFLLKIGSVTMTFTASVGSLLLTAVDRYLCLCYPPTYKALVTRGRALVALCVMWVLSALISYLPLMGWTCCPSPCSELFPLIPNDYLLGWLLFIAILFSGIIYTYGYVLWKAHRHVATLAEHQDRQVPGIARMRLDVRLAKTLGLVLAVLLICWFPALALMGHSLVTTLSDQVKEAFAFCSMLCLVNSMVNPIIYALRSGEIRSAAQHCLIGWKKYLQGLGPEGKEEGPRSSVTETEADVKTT

Row | Compound | Ki (Cannabinoid receptor 2) | Ki (Cannabinoid receptor 1 [1]) | inhibition (Mus musculus) | Ratio Ki (HEK293-EBNA) | inhibition (Mus musculus; filed as antagonist) | other results
1 | COc1ccc(COc2n[nH]c3ccccc23)cc1 | 4.5 µM | 21 µM | inactive | 4.7 | – | –
2 | Cc1c(C(=O)NN2CCCCC2)nn(-c2ccc(Cl)cc2Cl)c1-c1ccc(I)cc1 | – | – | – | – | Active | –
3 | c1ccc(COc2nn(Cc3ccccc3)c3ccccc23)cc1 | – | – | inactive | 0.7 | – | –
4 | O=[N+]([O-])c1ccc2[nH]nc(OCc3ccc4ccccc4c3)c2c1 | 5 µM | 13.6 µM | inactive | 2.7 | – | –
5 | O=[N+]([O-])c1ccc2c(c1)c(OCC1CCCCC1)nn2Cc1ccccc1 | – | – | – | > 444 | Active | Activity (MC3T3-E1): Non-Toxic; Activity [2]: inactive; inhibition [3]: Active
6 | Cn1nc(OCCc2ccccc2)c2cc([N+](=O)[O-])ccc21 | 1.2 µM | > 40 µM | inactive | > 33.3 | – | inhibition (Cannabinoid receptor 1 [4]): 25%
7 | O=[N+]([O-])c1ccc2c(c1)c(OCc1ccccc1)nn2Cc1ccccc1 | – | – | inactive | 3 | – | –
8 | CCCn1nc(OCc2ccc3ccccc3c2)c2cc([N+](=O)[O-])ccc21 | 0.47 µM | 0.356 µM | – | 0.8 | Active | Activity (MC3T3-E1): Non-Toxic; Activity [2]: inactive; inhibition [3]: Active
9 | O=[N+]([O-])c1ccc2c(c1)c(OCc1ccc3ccccc3c1)nn2Cc1ccccc1 | – | – | inactive | > 25 | – | –
10 | COc1ccc(COc2n[nH]c3ccc([N+](=O)[O-])cc23)cc1 | 1.8 µM | > 40 µM | inactive | > 22.2 | – | –
11 | Cn1nc(OCc2cccc3ccccc23)c2cc([N+](=O)[O-])ccc21 | 0.25 µM | ≥ 40 µM | – | > 160 | Active | –
12 | CCCn1nc(OCc2ccc3ccccc3c2)c2cc(N)ccc21 | 2.9 µM | 1.6 µM | inactive | 0.6 | – | –
13 | c1ccc2c(COc3n[nH]c4ccccc34)cccc2c1 | 0.44 µM | 1.6 µM | inactive | 3.6 | – | –
14 | CCCCCn1nc(OCc2ccc(OC)cc2)c2cc([N+](=O)[O-])ccc21 | – | – | – | 1.6 | Active | –
15 | O=[N+]([O-])c1ccc2[nH]nc(OCc3cccc4ccccc34)c2c1 | 0.9 µM | > 40 µM | – | > 44.4 | Active | inhibition (Cannabinoid receptor 1 [4]): 38%
16 | CCCCCn1nc(OCc2ccc3ccccc3c2)c2cc([N+](=O)[O-])ccc21 | – | – | inactive | 1.2 | – | –
17 | Nc1ccc2c(c1)c(OCc1ccccc1)nn2Cc1ccccc1 | – | – | – | 2.5 | Active | –
18 | CCCCCCC(C)(C)c1cc(OC)c([C@H]2C=C(CO)[C@H]3C[C@@H]2C3(C)C)c(OC)c1 | – | – | – | – | – | Activity [5]: Active
19 | CCCCCOc1nn(CCCCC)c2ccc([N+](=O)[O-])cc12 | – | – | inactive | 1.9 | – | –
20 | Cn1nc(OCc2ccc3ccccc3c2)c2cc([N+](=O)[O-])ccc21 | 3.5 µM | > 40 µM | – | > 11.4 | Active | –
21 | c1ccc2c(c1)c(OCC1CCCCC1)nn2CC1CCCCC1 | – | – | inactive | 0.2 | – | –
22 | c1ccc2cc(COc3n[nH]c4ccccc34)ccc2c1 | 7 µM | 21.7 µM | inactive | 3.1 | – | –
23 | c1ccc2cc(COc3nn(CCC4CCCCC4)c4ccccc34)ccc2c1 | > 40 µM | 0.15 µM | inactive | < 0.004 | – | –
24 | Cn1nc(OCc2ccc3ccccc3c2)c2ccccc21 | 10.1 µM | 4 µM | – | 0.4 | Active | –
